Test results published in paper PMC3220786 (ACS Chemical Biology, 2011).
Where a SMILES comes first, the peptide text is derived from it. [ ]: non-standard residue; d: D form. The star is where a group is joined. NHCH2CH2OH = OCCN*; For = O=C*

How the values were obtained:
[1] = test system: P. falciparum ScDHOD-D10attB; experiment: SYBR Green proliferation assay, transgenic ScDHOD-D10attB line; assay type: cell-based, Plasmodium falciparum; settings: for shift in IC50, ScDHOD-D10attB vs parental line: transgenic parasites expressing yeast dihydroorotate dehydrogenase; for IC50: Plasmodium falciparum, read-out: IC50 values, ScDHOD-D10attB
In short: (§1)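 Blood-stage P. falciparum D10attB parental line and ScDHOD-D10attB transgenic line (single integrated copy of yeast DHOD gene) were tested in the SYBR Green proliferation assay. IC50 values are means ± SD of three independent experiments, each in duplicate. The shift compares the transgenic IC50 with the parental IC50.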

[2] = test system: P. falciparum ATQ-R lines (cytochrome b mutants); experiment: SYBR Green proliferation assay, atovaquone-resistant; assay type: cell-based, Plasmodium falciparum; settings: for shift of IC50 across ATQ-R lines (control compounds) / loss of potency, residue 133 mutants (M133I, M133V): ATQ-R lines vs parental 3D7; for loss of potency, F267V mutant / loss of potency, residue 144 mutant / loss of potency, triple mutant (M133I/V140T/L181V): ATQ-R line vs parental 3D7
P. falciparum 3D7 strain = experiment: SYBR Green parasite proliferation assay, 3D7; assay type: cell-based, Plasmodium falciparum; settings: CC50 Ba/F3 / IC50 P. falciparum 3D7
[3] = test system: Murine pro-B cell line Ba/F3; experiment: Cytotoxicity, Ba/F3 cells; assay type: cell-based; settings: read-out: mammalian cell line CC50; Ba/F3; CellTiter Glo reagent
[4] = Cytotoxicity, Ba/F3 cells; assay type: cell-based, murine; settings: mouse
P. falciparum DEC-R line = experiment: SYBR Green proliferation assay, decoquinate-resistant; assay type: cell-based, Plasmodium falciparum; settings: loss of potency against decoquinate-resistant clone
[5] = test system: P. yoelii sporozoites in HepG2-A16-CD81EGFP cells; assay type: cell-based, Plasmodium yoelii; settings: for IC50: Plasmodium yoelii, in Homo sapiens, read-out: IC50, liver stage
[6] = test system: P. yoelii (17XNL strain) sporozoites; experiment: Prophylaxis activity test in sporozoite-infected mice; assay type: in vivo, ICR female mouse
In short: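 ICR female mice (7 weeks, 26–36 g) received 50,000 P. yoelii 17XNL sporozoites via the tail vein. Immediately afterwards they were given a single oral gavage dose of test compound at 50 mg kg–1 in corn oil (5 mice). Parasitemia was checked daily by Giemsa-stained tail-snip blood microscopy. Prepatent period = first day parasitemia was seen. Mice were euthanized above 20% parasitemia.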

P. falciparum D10attB = experiment: SYBR Green proliferation assay, parental D10attB line; assay type: cell-based; settings: Plasmodium falciparum, read-out: IC50 values, D10attB
In short: as §1

[7] = biological target: T1, P. yoelii cytochrome c reductase (Plasmodium yoelii, UniProt Q7PDA7); experiment: Ubiquinol-cytochrome c oxidoreductase; assay type: biochemical
T1 sequence (Q7PDA7 1-376): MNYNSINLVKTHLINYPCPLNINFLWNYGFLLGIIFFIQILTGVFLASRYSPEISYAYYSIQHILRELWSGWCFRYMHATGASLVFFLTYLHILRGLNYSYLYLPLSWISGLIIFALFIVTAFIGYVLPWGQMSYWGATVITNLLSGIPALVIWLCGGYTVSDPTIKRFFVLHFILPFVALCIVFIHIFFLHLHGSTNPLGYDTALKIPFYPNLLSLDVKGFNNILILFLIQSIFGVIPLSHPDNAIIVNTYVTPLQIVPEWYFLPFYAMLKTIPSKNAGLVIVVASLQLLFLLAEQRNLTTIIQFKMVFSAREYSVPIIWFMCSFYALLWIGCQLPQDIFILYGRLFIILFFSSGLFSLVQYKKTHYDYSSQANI
T1 sequence (V7P9V8 31-357 partner): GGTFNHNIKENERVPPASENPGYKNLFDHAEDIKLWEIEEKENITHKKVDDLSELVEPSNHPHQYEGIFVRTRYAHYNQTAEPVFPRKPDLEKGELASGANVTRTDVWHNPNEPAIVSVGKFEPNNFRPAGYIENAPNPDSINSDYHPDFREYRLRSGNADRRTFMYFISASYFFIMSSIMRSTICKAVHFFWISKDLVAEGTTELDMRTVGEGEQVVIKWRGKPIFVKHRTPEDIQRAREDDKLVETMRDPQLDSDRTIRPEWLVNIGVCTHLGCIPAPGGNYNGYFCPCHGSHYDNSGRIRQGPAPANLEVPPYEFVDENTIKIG
T1 sequence (Q7RJI2 1-394 partner): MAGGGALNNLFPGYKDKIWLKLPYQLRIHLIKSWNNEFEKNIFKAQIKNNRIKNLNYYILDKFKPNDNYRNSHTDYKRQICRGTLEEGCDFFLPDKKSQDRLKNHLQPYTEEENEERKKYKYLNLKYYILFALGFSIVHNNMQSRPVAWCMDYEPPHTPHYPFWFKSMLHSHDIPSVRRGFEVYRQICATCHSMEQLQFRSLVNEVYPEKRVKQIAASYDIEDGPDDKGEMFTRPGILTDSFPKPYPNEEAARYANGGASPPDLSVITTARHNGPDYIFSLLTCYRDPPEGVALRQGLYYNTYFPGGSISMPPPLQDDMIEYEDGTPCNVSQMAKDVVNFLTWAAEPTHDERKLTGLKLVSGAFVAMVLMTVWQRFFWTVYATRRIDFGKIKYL

[8] = chickens, iv; cited from earlier work

Molecule: COc1ccc(C[C@H]2NC[C@H](O)[C@H]2OC(C)=O)cc1 [Anisomycin]
- shift in IC50, ScDHOD-D10attB vs parental line [1]: no shift
- shift of IC50 across ATQ-R lines (control compounds) [2]: nearly invariable

Molecule: COC[C@H]1C(=O)NCC(=O)N2NCCC[C@H]2C(=O)N(O)[C@H](C)C(=O)O[C@@H](C(C)C)[C@H](NC(=O)[C@](C)(O)[C@]2(O)CC[C@@H](CC(C)C)[C@H](C)O2)C(=O)N2NCCC[C@@H]2C(=O)N1O [Aurantimycin A]
- therapeutic index CC50/IC50 (P. falciparum 3D7 strain): 0.5
- CC50 [3]: 45 nM

Molecule: COc1ccc2cc3[n+](cc2c1OC)CCc1cc2c(cc1-3)OCO2 [Berberine]
- therapeutic index CC50/IC50 (P. falciparum 3D7 strain): 0.6
- CC50 at 3 days ([4]; Ba/F3 cells): 320 nM

Molecule: C[C@@H]1C[C@H](C)C[C@H](C)[C@@H](O)CC(=O)O[C@H]([C@@H]2CCC[C@H]2C(=O)O)C/C=C/C=C(/C#N)[C@H](O)[C@@H](C)C1 [Borrelidin]
- therapeutic index CC50/IC50 (P. falciparum 3D7 strain): 11.6
- CC50 at 3 days ([4]; Ba/F3 cells): 959 nM

Molecule: CCOC(=O)c1cnc2cc(OCC3CC3)c(OCC3CC3)cc2c1O [Ciproquinate]
- therapeutic index CC50/IC50 (P. falciparum 3D7 strain): >156
- CC50 at 3 days ([4]; Ba/F3 cells): > 1250 nM

Molecule: CCCCCCC[N+](CC)(CC)CCCCc1ccc(Cl)cc1 [Clofilium]
- therapeutic index CC50/IC50 (P. falciparum 3D7 strain): >2.4
- CC50 at 3 days ([4]; Ba/F3 cells): > 1250 nM

Molecule: CCCCCCCCCCOc1cc2c(O)c(C(=O)OCC)cnc2cc1OCC [Decoquinate]
- therapeutic index CC50/IC50 (P. falciparum 3D7 strain): >2,500
- therapeutic index CC50/IC50 (P. falciparum 3D7 strain; listed as decoquinate): > 2,500
- CC50 at 3 days ([4]; Ba/F3 cells): > 12500 nM
- fold change in IC50, DEC-R clone vs parental 3D7 (P. falciparum DEC-R line): 90 fold
- fold increase in liver stage activity over atovaquone [5]: 10 fold
- IC50 [5]: 0.177 nM
- prepatent period (day at which parasitemia was first observed) ([6]; single oral dose with 50,000 sporozoites i.v.): 8 days
- IC50 (P. falciparum D10attB): 5.3 ± 1.24 nM
- IC50 [1]: > 1000 nM
- IC50 [7]: 97 nM
- loss of potency, F267V mutant [2]: 2 fold
- loss of potency, residue 144 mutant [2]: no effect
- loss of potency, triple mutant (M133I/V140T/L181V) [2]: 5 fold
- loss of potency, residue 133 mutants (M133I, M133V) [2]: did not alter
- t1/2 [8]: 9 to 22 h

Molecule: CCC(Cc1cnc2nc(N)nc(N)c2n1)c1ccc(C(=O)N[C@@H](CCC(=O)O)C(=O)O)cc1 (some centres unmarked) [Edatrexate]
- therapeutic index CC50/IC50 (P. falciparum 3D7 strain): 0.1
- CC50 at 3 days ([4]; Ba/F3 cells): 5 nM

Molecule: CN(C)c1ccc(C(=C2C=CC(=[N+](C)C)C=C2)c2ccc(N(C)C)cc2)cc1 [Gentian violet]
- therapeutic index CC50/IC50 (P. falciparum 3D7 strain): >4
- CC50 at 3 days ([4]; Ba/F3 cells): > 1250 nM

Molecule: CC(C)C[C@@H](NC(=O)[C@H](C)NC(=O)CNC(=O)[C@@H](NC=O)C(C)C)C(=O)N[C@@H](C)C(=O)N[C@@H](C(=O)N[C@H](C(=O)N[C@@H](C(=O)N[C@@H](Cc1c[nH]c2ccccc12)C(=O)N[C@H](CC(C)C)C(=O)N[C@@H](Cc1c[nH]c2ccccc12)C(=O)N[C@H](CC(C)C)C(=O)N[C@@H](Cc1c[nH]c2ccccc12)C(=O)N[C@H](CC(C)C)C(=O)N[C@@H](Cc1c[nH]c2ccccc12)C(=O)NCCO)C(C)C)C(C)C)C(C)C [Gramicidin A] (For-VGA[dL]A[dV]V[dV]W[dL]W[dL]W[dL]W-NHCH2CH2OH)
- CC50 at 3 days ([4]; Ba/F3 cells (murine pro-B cell line)): 110 nM

Molecule: O[Si](CCCN1CCCCC1)(c1ccccc1)C1CCCCC1 (centres unmarked) [HHSiD, Hexahydro-sila-difenidol]
- therapeutic index CC50/IC50 (P. falciparum 3D7 strain): >16.4
- CC50 [3]: > 1250 nM

Molecule: Cl.Cl.O=C(Nc1ccc(C2=NCCCN2)cc1)c1ccc(C(=O)Nc2ccc(C3=NCCCN3)cc2)cc1 [NSC 57153]
- therapeutic index CC50/IC50 (P. falciparum 3D7 strain): 1.1
- CC50 [3]: 550 nM

Molecule: CCCOC(=O)C[N+](C)(C)CCOCCCCCCCCCCOCC[N+](C)(C)CC(=O)OCCC [Prodeconium]
- therapeutic index CC50/IC50 (P. falciparum 3D7 strain): >156
- CC50 [3]: > 6250 nM

Molecule: COc1ccc(C[C@H](N)C(=O)N[C@H]2[C@@H](O)[C@H](n3cnc4c(N(C)C)ncnc43)O[C@@H]2CO)cc1 [Puromycin]
- therapeutic index CC50/IC50 (P. falciparum 3D7 strain): >14.2
- CC50 at 3 days ([4]; Ba/F3 cells): > 1250 nM

Molecule: CO\C=C(C(=O)OC)/C(C)=C\C=C\c1ccc(Cl)c(OC)c1 [Strobilurin B]
- therapeutic index CC50/IC50 (P. falciparum 3D7 strain): 13.5
- CC50 [3]: 3100 nM

Molecule: CCCCCCCCNC(C)C(O)c1ccc(SC(C)C)cc1 (centres unmarked) [Suloctidil]
- therapeutic index CC50/IC50 (P. falciparum 3D7 strain): 0.6
- CC50 at 3 days ([4]; Ba/F3 cells): 970 nM

Molecule: N=C(N)NCCCCCCCCCCNC(=N)N [Synthalin]
- therapeutic index CC50/IC50 (P. falciparum 3D7 strain): >200
- CC50 at 3 days ([4]; Ba/F3 cells): > 5400 nM

Molecule: CCN(CC)CCOc1ccc2c(c1)C(=O)c1cc(OCCN(CC)CC)ccc1-2 [Tilorone]
- therapeutic index CC50/IC50 (P. falciparum 3D7 strain): >12.5
- CC50 at 3 days ([4]; Ba/F3 cells): > 12500 nM

Molecule: CC(C)[C@@H]1NC(=O)[C@H](C)OC(=O)[C@@H](C(C)C)NC(=O)[C@@H](C(C)C)OC(=O)[C@H](C(C)C)NC(=O)[C@H](C)OC(=O)[C@@H](C(C)C)NC(=O)[C@@H](C(C)C)OC(=O)[C@H](C(C)C)NC(=O)[C@H](C)OC(=O)[C@@H](C(C)C)NC(=O)[C@@H](C(C)C)OC1=O [Valinomycin]
- therapeutic index CC50/IC50 (P. falciparum 3D7 strain): 12.8
- CC50 at 3 days ([4]; Ba/F3 cells): 91 nM

Molecule: CC1=C[C@H]2O[C@@H]3C[C@H]4OC(=O)/C=C\C=C\C(=O)OCC/C(C)=C/C(=O)OC[C@@]2(CC1)[C@]4(C)[C@]31CO1 [Verrucarin J]
- therapeutic index CC50/IC50 (P. falciparum 3D7 strain): 12.1

Molecule: O=C1C(O)=C([C@H]2CC[C@H](c3ccc(Cl)cc3)CC2)C(=O)c2ccccc21 [atovaquone]
- fold change in IC50, DEC-R clone vs parental 3D7 (P. falciparum DEC-R line): 4 fold
- IC50 [5]: 1.7 nM
- protection / survival of mice ([6]; single oral dose (decoquinate 50 mg kg-1, atovaquone 2.5 mg kg-1)): completely protected
- IC50 (P. falciparum D10attB): 0.512 ± 0.164 nM
- IC50 [1]: > 1000 nM
- shift in IC50, ScDHOD-D10attB vs parental line [1]: > 1900 fold
- IC50 [7]: 7.6 nM
- loss of potency, F267V mutant [2]: 20 fold
- loss of potency, residue 144 mutant [2]: ~200 fold
- loss of potency, triple mutant (M133I/V140T/L181V) [2]: 2000 fold
- loss of potency, residue 133 mutants (M133I, M133V) [2]: ~16 fold

Molecule: OC(c1cc(C(F)(F)F)nc2c(C(F)(F)F)cccc12)C1CCCCN1 (centres unmarked) [mefloquine]
- IC50 (P. falciparum D10attB): 7.88 ± 1.64 nM
- IC50 [1]: 4.02 ± 1.4 nM
- shift in IC50, ScDHOD-D10attB vs parental line [1]: slight increase in mefloquine sensitivity
- shift of IC50 across ATQ-R lines (control compounds) [2]: 2 fold

Molecule: Muconomycin B
- therapeutic index CC50/IC50 (P. falciparum 3D7 strain): 12.5
- CC50 [3]: 30 nM
